Results taken from ChEMBL document CHEMBL2074563, “Involvement of multidrug resistance-associated proteins in regulating cellular levels of (-)-epigallocatechin-3-gallate and its methyl metabolites” (Biochem Biophys Res Commun, 2003).
One block for each compound: values may come before it.

Experiments:
Format in all cases: functional, cell-based
Conditions in all cases: dog, mdck-ii
[1] = target: T1, ATP-binding cassette sub-family C member 2 (Homo sapiens, UniProt Q92887); experiment: TP_TRANSPORTER: inhibition of EGCG in MRP2-expressing MDCKII cells
T1 sequence (Q92887 whole entry): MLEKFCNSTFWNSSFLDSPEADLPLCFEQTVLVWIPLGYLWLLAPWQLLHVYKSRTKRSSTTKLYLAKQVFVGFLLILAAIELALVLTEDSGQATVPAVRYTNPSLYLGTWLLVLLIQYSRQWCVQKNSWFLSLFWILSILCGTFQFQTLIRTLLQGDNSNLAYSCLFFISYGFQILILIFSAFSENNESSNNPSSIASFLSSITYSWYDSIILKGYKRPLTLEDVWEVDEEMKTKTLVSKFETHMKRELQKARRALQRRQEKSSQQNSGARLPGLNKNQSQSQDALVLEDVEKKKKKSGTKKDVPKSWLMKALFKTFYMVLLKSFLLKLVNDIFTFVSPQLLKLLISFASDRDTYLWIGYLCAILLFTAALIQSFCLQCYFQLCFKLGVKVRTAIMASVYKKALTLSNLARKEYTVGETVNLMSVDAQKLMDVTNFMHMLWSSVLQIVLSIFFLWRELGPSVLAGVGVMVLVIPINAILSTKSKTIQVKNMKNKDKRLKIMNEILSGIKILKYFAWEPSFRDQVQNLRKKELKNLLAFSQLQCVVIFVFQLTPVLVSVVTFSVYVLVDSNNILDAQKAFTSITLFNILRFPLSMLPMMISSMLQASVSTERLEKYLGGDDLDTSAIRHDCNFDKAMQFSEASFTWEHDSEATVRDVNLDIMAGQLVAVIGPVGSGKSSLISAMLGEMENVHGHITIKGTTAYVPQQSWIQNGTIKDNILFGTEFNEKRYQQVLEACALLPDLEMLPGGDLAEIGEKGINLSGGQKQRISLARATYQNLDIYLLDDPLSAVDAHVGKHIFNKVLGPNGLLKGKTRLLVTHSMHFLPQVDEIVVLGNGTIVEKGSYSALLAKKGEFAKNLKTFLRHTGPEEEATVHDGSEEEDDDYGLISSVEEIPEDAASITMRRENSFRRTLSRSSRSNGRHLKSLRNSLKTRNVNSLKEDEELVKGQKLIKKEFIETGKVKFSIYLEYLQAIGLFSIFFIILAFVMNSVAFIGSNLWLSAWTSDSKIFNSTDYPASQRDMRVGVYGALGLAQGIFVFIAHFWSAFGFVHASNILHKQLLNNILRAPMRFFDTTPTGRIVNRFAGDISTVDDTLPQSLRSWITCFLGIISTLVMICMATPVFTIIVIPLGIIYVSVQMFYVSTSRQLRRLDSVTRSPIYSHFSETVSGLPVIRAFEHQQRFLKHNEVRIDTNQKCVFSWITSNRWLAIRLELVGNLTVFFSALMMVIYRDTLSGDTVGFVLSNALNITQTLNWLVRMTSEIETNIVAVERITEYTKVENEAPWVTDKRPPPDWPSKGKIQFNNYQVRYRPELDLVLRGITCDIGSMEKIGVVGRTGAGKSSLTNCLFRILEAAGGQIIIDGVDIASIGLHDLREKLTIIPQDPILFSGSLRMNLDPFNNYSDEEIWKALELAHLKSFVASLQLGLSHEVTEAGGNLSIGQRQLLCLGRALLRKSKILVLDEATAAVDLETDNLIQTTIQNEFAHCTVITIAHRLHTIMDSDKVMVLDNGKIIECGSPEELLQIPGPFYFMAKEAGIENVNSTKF
Summary of the method: (§1)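 MDCKII cells stably expressing human MRP1 or MRP2, grown to confluence, were preincubated for 2 h in serum-free HBSS. They were then exposed to [3H]EGCG (10 µM, 0.25 µCi/ml) in HBSS with 100 µM ascorbic acid, plus an efflux inhibitor or DMSO vehicle, for 1 h at 37 °C. Inhibitors were 10 µM indomethacin, 1 mM probenecid or 50 µM MK-571. Cells were washed in ice-cold PBS and lysed in 0.2 N NaOH. Cell-associated radioactivity was counted by scintillation and expressed as a ratio to the no-inhibitor control (mean ± SD, n = 4).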

[2] = target: T2, Multidrug resistance-associated protein 1 (Homo sapiens, UniProt P33527); experiment: TP_TRANSPORTER: inhibition of EGCG in MRP1-expressing MDCKII cells; summary of the method: as §1
T2 sequence (P33527 whole entry): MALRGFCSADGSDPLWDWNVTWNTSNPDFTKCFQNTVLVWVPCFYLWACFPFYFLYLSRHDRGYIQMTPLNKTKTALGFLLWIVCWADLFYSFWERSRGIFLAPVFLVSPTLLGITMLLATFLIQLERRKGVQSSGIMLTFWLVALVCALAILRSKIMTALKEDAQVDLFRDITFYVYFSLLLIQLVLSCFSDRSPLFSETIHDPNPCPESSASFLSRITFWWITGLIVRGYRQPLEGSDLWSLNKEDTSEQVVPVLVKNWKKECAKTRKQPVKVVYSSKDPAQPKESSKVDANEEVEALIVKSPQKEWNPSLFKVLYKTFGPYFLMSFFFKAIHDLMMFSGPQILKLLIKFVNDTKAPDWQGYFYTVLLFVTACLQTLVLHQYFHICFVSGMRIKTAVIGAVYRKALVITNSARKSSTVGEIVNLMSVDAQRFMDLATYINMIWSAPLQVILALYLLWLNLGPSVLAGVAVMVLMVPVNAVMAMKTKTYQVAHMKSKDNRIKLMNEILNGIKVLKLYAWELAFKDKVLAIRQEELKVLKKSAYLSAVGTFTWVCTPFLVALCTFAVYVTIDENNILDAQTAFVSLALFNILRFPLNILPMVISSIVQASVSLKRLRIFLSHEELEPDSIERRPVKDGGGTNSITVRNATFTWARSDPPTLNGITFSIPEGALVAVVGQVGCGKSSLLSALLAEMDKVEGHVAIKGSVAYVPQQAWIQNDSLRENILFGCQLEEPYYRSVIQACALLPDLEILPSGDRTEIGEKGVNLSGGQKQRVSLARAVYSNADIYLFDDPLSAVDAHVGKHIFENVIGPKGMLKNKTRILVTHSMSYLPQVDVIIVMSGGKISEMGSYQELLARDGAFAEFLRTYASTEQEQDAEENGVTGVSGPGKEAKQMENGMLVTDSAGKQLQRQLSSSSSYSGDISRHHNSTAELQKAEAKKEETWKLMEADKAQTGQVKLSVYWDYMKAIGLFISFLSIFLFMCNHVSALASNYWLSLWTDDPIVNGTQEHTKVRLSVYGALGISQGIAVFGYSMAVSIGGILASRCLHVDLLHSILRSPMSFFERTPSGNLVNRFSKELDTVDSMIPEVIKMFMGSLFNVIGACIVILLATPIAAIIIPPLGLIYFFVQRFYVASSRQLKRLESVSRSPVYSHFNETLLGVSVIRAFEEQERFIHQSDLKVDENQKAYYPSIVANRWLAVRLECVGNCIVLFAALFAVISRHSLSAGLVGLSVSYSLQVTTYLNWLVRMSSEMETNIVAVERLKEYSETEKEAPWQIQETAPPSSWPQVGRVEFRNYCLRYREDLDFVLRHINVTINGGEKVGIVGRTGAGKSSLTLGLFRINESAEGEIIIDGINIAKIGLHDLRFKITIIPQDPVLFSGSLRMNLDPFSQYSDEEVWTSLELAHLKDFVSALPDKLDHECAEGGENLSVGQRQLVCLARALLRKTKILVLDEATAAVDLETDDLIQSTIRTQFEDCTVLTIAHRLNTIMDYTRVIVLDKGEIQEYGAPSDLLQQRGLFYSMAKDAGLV

[3] = target: T1, ATP-binding cassette sub-family C member 2; experiment: TP_TRANSPORTER: uptake in MRP2-expressing MDCKII cells; summary of the method: as §1
[4] = target: T2, Multidrug resistance-associated protein 1; experiment: TP_TRANSPORTER: uptake in MRP1-expressing MDCKII cells; summary of the method: as §1

- Activity [2]: inhibitor []
SMILES: COc1ccc2c(c1)c(CC(=O)O)c(C)n2C(=O)c1ccc(Cl)cc1 [INDOMETHACIN]

- Activity [3]: substrate []
- Activity [4]: substrate []
SMILES: COc1c(O)cc(C(=O)O[C@@H]2Cc3c(O)cc(O)cc3O[C@@H]2c2cc(O)c(OC)c(O)c2)cc1O

- Activity [3]: substrate []
- Activity [4]: substrate []
SMILES: COc1c(O)cc(C(=O)O[C@@H]2Cc3c(O)cc(O)cc3O[C@@H]2c2cc(O)c(O)c(O)c2)cc1O

- Activity [2]: inhibitor []
SMILES: COc1cc(CCC(=O)CC(=O)CCc2ccc(O)c(OC)c2)ccc1O [TETRAHYDROCURCUMIN]

- Activity [1]: inhibitor []
SMILES: CC[C@]1(O)C[C@H]2CN(CCc3c([nH]c4ccccc34)[C@@](C(=O)OC)(c3cc4c(cc3OC)N(C=O)[C@H]3[C@@](O)(C(=O)OC)[C@H](OC(C)=O)[C@]5(CC)C=CCN6CC[C@]43[C@@H]65)C2)C1 [VINCRISTINE]

Further lines, the compound ahead of its results:

SMILES: CCCN(CCC)S(=O)(=O)c1ccc(C(=O)O)cc1 [PROBENECID]
- Activity [1]: inhibitor []
- Activity [2]: inhibitor []

SMILES: COc1ccc(-c2coc3cc(O)cc(O)c3c2=O)cc1 [BIOCHANIN]
- Activity [2]: inhibitor []

SMILES: COc1ccc(-c2coc3cc(O)ccc3c2=O)cc1 [FORMONONETIN]
- Activity [2]: inhibitor []

SMILES: CN(C)C(=O)CCSC(SCCC(=O)O)c1cccc(/C=C/c2ccc3ccc(Cl)cc3n2)c1 (stereo not given) [MK-571]
- Activity [1]: inhibitor []

SMILES: O=c1c(-c2ccc(O)cc2)coc2cc(O)ccc12 [DAIDZEIN]
- Activity [2]: inhibitor []

SMILES: COc1cc(/C=C/C(=O)CC(=O)/C=C/c2ccc(O)c(OC)c2)ccc1O [CURCUMIN]
- Activity [2]: inhibitor []

SMILES: O=c1c(-c2ccc(O)cc2)coc2cc(O)cc(O)c12 [GENISTEIN]
- Activity [2]: inhibitor []
